The source made the active and inactive calls. The calls are words filed in the database; no cut-off is given here.
Legend:
BT-474 [1] = assay: Cytotoxicity against human BT474 cells assessed as reduction in cell number incubated for 72 hrs; format: functional, cell-based; conditions: BT-474, 72 h
Outline: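 Cells seeded at 2000/well and left overnight, then exposed 72 h to seven 3-fold serial dilutions from 100 µM. Cell number read by CyQUANT DNA dye (independent of metabolism), relative to vehicle as 100%. BT-474 grown in high-glucose DMEM, 4 mM L-glutamine, 10% FBS, 0.25 mM pyruvate.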

HMEC = assay: Cytotoxicity against HMEC cells assessed as reduction in cell number incubated for 72 hrs; format: cell-based; conditions: Homo sapiens
[2] = molecular target: T1, Nuclear receptor subfamily 1 group D member 2 (Homo sapiens) (UniProt Q14995); assay: Inhibition of REV-ERBbeta in human BT474 cells assessed as increase in BMAL1 expression at 10 uM incubated for 16 hrs by immunoblot method; conditions: BT-474
T1 sequence (whole entry): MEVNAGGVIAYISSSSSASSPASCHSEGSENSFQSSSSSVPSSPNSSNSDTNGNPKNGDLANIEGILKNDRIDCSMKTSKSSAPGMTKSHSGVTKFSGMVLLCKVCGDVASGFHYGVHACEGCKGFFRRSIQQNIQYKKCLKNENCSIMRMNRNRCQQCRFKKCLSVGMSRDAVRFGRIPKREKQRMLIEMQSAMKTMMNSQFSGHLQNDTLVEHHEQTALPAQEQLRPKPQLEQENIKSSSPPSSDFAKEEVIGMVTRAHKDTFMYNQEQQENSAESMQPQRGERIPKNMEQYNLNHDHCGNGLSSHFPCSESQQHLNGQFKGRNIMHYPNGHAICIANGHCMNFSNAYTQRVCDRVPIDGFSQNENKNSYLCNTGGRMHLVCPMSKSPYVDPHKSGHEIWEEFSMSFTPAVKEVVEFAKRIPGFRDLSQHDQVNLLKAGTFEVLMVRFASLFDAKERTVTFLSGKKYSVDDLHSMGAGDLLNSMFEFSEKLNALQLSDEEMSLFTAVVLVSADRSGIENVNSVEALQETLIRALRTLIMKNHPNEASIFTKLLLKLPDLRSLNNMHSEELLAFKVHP

[3] = Toxicity against human BT474 cells assessed as reduction in cell number at 10 uM incubated for 16 hrs; format: cell-based; conditions: bt-474, 16 h
BT-474 [4] = assay: Lysosomotropic activity in human BT474 cells assessed as […] incubated for 24 hrs by lysosomotropy assay; format: functional, cell-based; conditions: BT-474, 24 h
Outline: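 Seeded at 2000 cells/well overnight, then treated. Lysosomal staining (LysoTracker fluorescence) measured 24 h post-treatment. IC50 from concentration–response plots, mean ± SEM, N ≥ 6.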

BT-474 [5] = assay: Inhibition of autophagy in human BT474 cells assessed as increase in LC3-II protein levels at 10 uM by immunoblot method; format: functional, cell-based
Outline: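 BT-474 exposed 4 h at 10 µM. Protein extracted in RIPA buffer and immunoblotted for LC3B and GAPDH in TBS-T with 5% BSA. HRP secondary at 1:20000, ECL detection. Band densitometry reported as LC3B/GAPDH ratio.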

[6] = molecular target: T1, Nuclear receptor subfamily 1 group D member 2 (Homo sapiens); assay: (§1) Inhibition of REV-ERBbeta (unknown origin) expressed in HEK293 cells incubated for 24 hrs assessed as inhibition of receptor-mediated transcriptional repression by REV-ERB luciferase reporter assay; format: cell-based
Outline: (§2)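 HEK-293 co-transfected with a REV-ERBβ expression plasmid and a reporter with two REV-ERB response elements driving Cypridina luciferase. Compounds added the next day; luciferase activity read after 24 h. IC50 from concentration–response plots, mean ± SEM, N ≥ 6.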

HepG2 [7] = assay: Inhibition of autophagy in human HepG2 cells assessed as increase in GFP/RFP/LC3 chimera protein levels at 30 uM incubated for 4 hrs by fluorescent microscopy; format: functional, cell-based
Outline: (§3)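 Cells transduced with LC3 fused to acid-sensitive GFP and acid-insensitive RFP. Compound or DMSO vehicle added 48 h post-transduction. After 4 h, GFP and RFP fluorescent dots counted by fluorescence microscopy.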

[8] = molecular target: T1, Nuclear receptor subfamily 1 group D member 2 (Homo sapiens); assay: Inhibition of REV-ERBbeta in human HepG2 cells assessed as […] at 10 uM incubated for 16 hrs by immunoblot method; format: cell-based
MCF7 = assay: Cytotoxicity against human MCF7 cells assessed as reduction in cell number incubated for 72 hrs; format: functional, cell-based; conditions: MCF7, 72 h
Outline: (§4)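 Grown in high-glucose DMEM with 4 mM L-glutamine, 10% FBS and 0.5 mM sodium pyruvate. Seeded at 2000 cells/well overnight, then treated 72 h with seven 3-fold dilutions from 100 µM. Cell number by CyQUANT, % of vehicle. IC50 by log(inhibitor)–response fit, mean ± SEM, n ≥ 6.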

SK-BR-3 = assay: Inhibition of autophagy in human SKBR3 cells assessed as increase in GFP/RFP/LC3 chimera protein levels at 30 uM incubated for 4 hrs by fluorescent microscopy; format: functional, cell-based; outline: as §3
LNCaP [9] = assay: Potency index, ratio of IC50 for chloroquine to IC50 for test compound against human LNCAP cells assessed as reduction in cell number incubated for 72 hrs; format: functional
Outline: (§5)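 HepG2 was grown in high-glucose DMEM with 4 mM L-glutamine, 10% FBS and 0.5 mM pyruvate; LNCaP in RPMI-1640 with 4 mM L-glutamine and 10% FBS. Cells were seeded at 2000/well, left overnight, then given seven 3-fold dilutions from 100 µM for 72 h. Cell number was read by CyQUANT DNA stain against vehicle (100%). IC50s came from log(inhibitor)–response fits, ≥6 experiments, and chloroquine IC50 was divided by test IC50.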

LNCaP [10] = assay: Inhibition of autophagy in human LNCAP cells assessed as increase in GFP/RFP/LC3 chimera protein levels at 30 uM incubated for 4 hrs by fluorescent microscopy; format: functional, cell-based; outline: as §3
HepG2 [11] = assay: Cytotoxicity against human HepG2 cells assessed as reduction in cell number incubated for 72 hrs; format: functional, cell-based; conditions: HepG2, 72 h; outline: as §4
LNCaP [12] = assay: Cytotoxicity against human LNCAP cells assessed as reduction in cell number incubated for 72 hrs; format: functional, cell-based
Outline: (§6)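 RPMI-1640 with 4 mM L-glutamine and 10% FBS for culture. 2000 cells/well seeded overnight, then 72 h exposure to seven 3-fold dilutions (top 100 µM; top 900 µM for the reference autophagy inhibitor in MDA-MB-361). Cell number by CyQUANT relative to vehicle. IC50 from concentration–response curves, mean ± SEM, n ≥ 6.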

MDA-MB-361 = assay: Cytotoxicity against human MDA-MB-361 cells assessed as reduction in cell number incubated for 72 hrs; format: functional, cell-based; conditions: MDA-MB-361, 72 h; outline: as §6
HepG2 [13] = assay: Potency index, ratio of IC50 for chloroquine to IC50 for test compound against human HepG2 cells assessed as reduction in cell number incubated for 72 hrs; format: functional; outline: as §5
[14] = molecular target: T1, Nuclear receptor subfamily 1 group D member 2 (Homo sapiens); assay: Inhibition of REV-ERBbeta in human LNCAP cells assessed as […] at 10 uM incubated for 16 hrs by immunoblot method; format: cell-based
[15] = molecular target: T1, Nuclear receptor subfamily 1 group D member 2 (Homo sapiens); assay: Inhibition of REV-ERBbeta in human SKBR3 cells assessed as […] at 10 uM incubated for 16 hrs by immunoblot method; format: cell-based; conditions: SK-BR-3
[16] = molecular target: T2, Nuclear receptor subfamily 1 group D member 2 (Homo sapiens, UniProt Q14995); assay: as §1; format: cell-based; outline: as §2
T2 sequence (Q14995 whole entry): T1 sequence (whole entry)

[17] = Cytotoxicity against human SKBR3 cells assessed as reduction in cell number incubated for 72 hrs; format: functional, cell-based; conditions: SK-BR-3, 72 h
Outline: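 McCoy's medium plus 10% FBS; 2000 cells/well, overnight attachment, 72 h treatment with seven 3-fold dilutions from 100 µM (900 µM top for the reference autophagy inhibitor). CyQUANT cell number as % of vehicle. IC50 by log(inhibitor)–response fitting, mean ± SEM of ≥6 experiments.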

CN1CCN(Cc2ccc(CNC3(c4ccccc4F)CCCC3)cc2)CC1
IC50 (BT-474 [1]): > 100 µM

CCN(CC)Cc1cc(CNC2(c3ccccc3F)CCCC2)ccc1O
IC50 (BT-474 [1]): > 100 µM

Fc1ccccc1C1(NCc2cccc(CN3CCCCC3)c2)CCCC1
IC50 (BT-474 [1]): 40 µM
IC50 (HMEC): > 100 µM

CN1CCN(Cc2cc(CNC3(c4ccccc4F)CCC3)ccc2O)CC1
IC50 (BT-474 [1]): > 100 µM

COc1cccc(C2(NCc3ccc(O)c(CN4CCN(C)CC4)c3)CCCC2)c1
IC50 (BT-474 [1]): 11.8 µM
IC50 (HMEC): 13.1 µM

Oc1ccc(CNC2(c3ccccc3F)CCCC2)cc1CN1CCCCC1
IC50 (BT-474 [1]): 35.6 µM
IC50 (HMEC): > 100 µM

CN1CCC(Cc2cccc(CNC3(c4ccccc4F)CCCC3)c2)CC1
inhibition [2]: Active
Activity [3]: Non-toxic
IC50 (BT-474 [4]): 10 µM
inhibition (BT-474 [5]): Active
IC50 (BT-474 [1]): 15.5 µM
inhibition [6]: Active
IC50 (HMEC): > 100 µM

CN1CCN(Cc2cc(CNC3(c4ccccc4)CCCC3)ccc2O)CC1
IC50 (BT-474 [1]): 27.5 µM
IC50 (HMEC): > 100 µM

Oc1ccc(CNC2(c3ccccc3F)CCCC2)cc1CN1CCNCC1
IC50 (BT-474 [1]): 31.9 µM
IC50 (HMEC): > 100 µM

Oc1ccc(CNC2(c3ccccc3F)CCCC2)cc1CN1CCOCC1
IC50 (BT-474 [1]): > 100 µM

CN1CCN(Cc2cc(CNCc3ccccc3F)ccc2O)CC1
IC50 (BT-474 [1]): > 100 µM

CCN1CCN(Cc2cc(CNC3(c4ccccc4F)CCCC3)ccc2O)CC1
IC50 (BT-474 [1]): 39.3 µM
IC50 (HMEC): > 100 µM

CN1CCC(Cc2cccc(CNC3(c4ccc(F)cc4)CCCC3)c2)CC1
inhibition (HepG2 [7]): Active
inhibition [8]: Active
IC50 (MCF7): 2.19 µM
inhibition (SK-BR-3): Active
Ratio IC50 (LNCaP [9]): 4
inhibition (LNCaP [10]): Active
inhibition [2]: Active
Activity [3]: Non-toxic
IC50 (HepG2 [11]): 2.73 µM
IC50 (LNCaP [12]): 8.68 µM
IC50 (MDA-MB-361): 30.6 µM
IC50 (BT-474 [4]): 10 µM
Ratio IC50 (HepG2 [13]): 10
inhibition [14]: Active
inhibition (BT-474 [5]): Active
inhibition [15]: Active
IC50 (BT-474 [1]): 2.1 µM
IC50 [16]: 1.34 µM
IC50 [17]: 16 µM
IC50 (HMEC): > 100 µM

CC(=O)N1CCN(Cc2cc(CNC3(c4ccccc4F)CCCC3)ccc2O)CC1
IC50 (BT-474 [1]): > 100 µM

CN1CCN(Cc2ccccc2CNC2(c3ccccc3F)CCCC2)CC1
IC50 (BT-474 [1]): > 100 µM

CN1CCN(Cc2cc(CNC(C)(C)c3ccccc3F)ccc2O)CC1
IC50 (BT-474 [1]): > 100 µM

COc1ccccc1C1(NCc2ccc(O)c(CN3CCN(C)CC3)c2)CCCC1
IC50 (BT-474 [1]): 31.1 µM
IC50 (HMEC): 17.4 µM

Oc1ccc(CNC2(c3ccccc3F)CCCC2)cc1CN1CCN(Cc2ccccc2)CC1
IC50 (BT-474 [1]): 34.7 µM
IC50 (HMEC): > 100 µM

CN1CCN(Cc2cc(C(=O)NC3(c4ccccc4F)CCCC3)ccc2O)CC1
IC50 (BT-474 [1]): > 100 µM

CN1CCN(Cc2cccc(CNC3(c4ccccc4F)CCCC3)c2)CC1
IC50 (BT-474 [1]): 34 µM
IC50 (HMEC): > 100 µM

CN1CCN(Cc2cc(CN(C)C3(c4ccccc4F)CCCC3)ccc2O)CC1
IC50 (BT-474 [1]): > 100 µM

CN1CCN(Cc2cc(CNC3(c4ccccc4F)CCCCC3)ccc2O)CC1
IC50 (BT-474 [1]): 30.7 µM
IC50 (HMEC): > 100 µM

CN1CCN(Cc2cc(CNC3(c4ccccc4F)CCCC3)ccc2O)CC1
inhibition [2]: Active
Activity [3]: Non-toxic
IC50 (BT-474 [4]): 10 µM
inhibition (BT-474 [5]): Active
IC50 (BT-474 [1]): 30.1 µM
IC50 [16]: 17.5 µM
IC50 (HMEC): > 100 µM

COc1ccc(CNC2(c3ccccc3F)CCCC2)cc1CN1CCN(C)CC1
IC50 (BT-474 [1]): > 100 µM

CC1CCC(Cc2cccc(CNC3(c4ccccc4F)CCCC3)c2)CC1 (mixture of isomers)
IC50 (BT-474 [1]): > 100 µM

Oc1ccc(CNC2(c3ccccc3F)CCCC2)cc1CN1CCN(c2ccccc2)CC1
IC50 (BT-474 [1]): 37.8 µM
IC50 (HMEC): > 100 µM

CN1CCN(Cc2cc(CNC3(c4ccc(F)cc4)CCCC3)ccc2O)CC1
inhibition [2]: Active
Activity [3]: Non-toxic
IC50 (BT-474 [4]): 10 µM
inhibition (BT-474 [5]): Active
IC50 (BT-474 [1]): 9.41 µM
inhibition [6]: Active
IC50 (HMEC): > 100 µM

CN1CCN(Cc2cc(CNC3(c4cccc(F)c4)CCCC3)ccc2O)CC1
IC50 (BT-474 [1]): 14.2 µM
IC50 (HMEC): > 100 µM

CC(NCc1ccc(O)c(CN2CCN(C)CC2)c1)c1ccccc1F (stereo not given)
IC50 (BT-474 [1]): > 100 µM

CC(C)N1CCN(Cc2cc(CNC3(c4ccccc4F)CCCC3)ccc2O)CC1
IC50 (BT-474 [1]): 33.3 µM
IC50 (HMEC): > 100 µM

— ChEMBL document CHEMBL3588752, “Synthesis and in Vitro Anticancer Activity of the First Class of Dual Inhibitors of REV-ERBβ and Autophagy” (J Med Chem, 2015)
